Rows were chosen to be rich in hits. Some 4.6% of all compounds tested hit in one or more screens of this group.
p97 inhibitor: inhibitors of human p97 ATPase, primary screen, biochemical; Transitional endoplasmic reticulum ATPase (Homo sapiens), P55072; recombinant p97 ATPase, Kinase-Glo ATP luminescence, 3 h; inhibition, % at 8 µM; actives 0.42% (n = 220,000); AID 1481, 2009; in the data active = inhibition above about 15%;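 note: 0% = DMSO vehicle and 100% = wells lacking enzyme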
NF-kB expr up: activators of NF-kB expression in neurons, primary screen, cell-based, HTS | human neuronal cells, NF-kB reporter expression; hits give high values | fold change at 12.5 µM | actives 1.6% (n = 190,000) | AID 1239, 2008; in the data active = fold change above about 3.3
Wee1 degr inh: Wee1 degradation inhibitors, primary screen, cell-based, HeLa, Wee1K328M-luciferase, luminescence. Wee1-like protein kinase (Homo sapiens), P30291. HeLa Luc-Wee1K328M stability; 100% = proteasome inhibitor MG132 effect. reporter increase, % at 5 µM. actives 1.2% (n = 220,000);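 active = activation above the mean of all tested compounds plus 3 SD, set per screening run, cut at about 8.8% in these data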;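 note: cells exposed to compound for 20 h before luminescence read; 0% = DMSO alone and 100% = MG132 at 30 µM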
Target sequence (P30291 whole entry K328M): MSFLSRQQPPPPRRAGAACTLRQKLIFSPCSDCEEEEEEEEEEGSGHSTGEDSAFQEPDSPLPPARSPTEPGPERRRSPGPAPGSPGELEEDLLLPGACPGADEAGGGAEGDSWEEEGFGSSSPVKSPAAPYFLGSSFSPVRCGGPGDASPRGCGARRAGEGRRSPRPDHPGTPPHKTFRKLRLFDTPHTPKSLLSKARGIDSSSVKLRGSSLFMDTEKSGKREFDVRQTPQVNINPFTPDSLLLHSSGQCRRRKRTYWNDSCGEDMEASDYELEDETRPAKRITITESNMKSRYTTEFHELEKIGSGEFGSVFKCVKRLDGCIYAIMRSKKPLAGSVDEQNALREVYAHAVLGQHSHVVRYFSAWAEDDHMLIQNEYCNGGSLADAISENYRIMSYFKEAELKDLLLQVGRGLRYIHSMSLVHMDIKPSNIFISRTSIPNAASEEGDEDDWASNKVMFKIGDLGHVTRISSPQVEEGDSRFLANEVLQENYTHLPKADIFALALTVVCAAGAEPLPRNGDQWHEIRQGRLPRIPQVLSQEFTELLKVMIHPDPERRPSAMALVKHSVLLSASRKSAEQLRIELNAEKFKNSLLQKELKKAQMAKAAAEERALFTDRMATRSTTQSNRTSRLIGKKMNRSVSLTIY
APP 5'UTR act: activators of APP 5'UTR luciferase reporter, primary screen, SH-SY5Y cells | SH-SY5Y APP 5'UTR luciferase reporter, luminescence; zero percent = DMSO vehicle wells | activation, % at 2 µM | actives 1% (n = 190,000);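 active = activation above a set limit, based on mean plus 3 SD of controls, cut at about 140% in these data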
Mdm2 ligase inh: MDM2-luciferase reporter signal enhancers, primary screen, MDM2 E3 ligase inhibitor project, cell-based, luminescence, 1536-well; actives 0.11% (n = 210,000); E3 ubiquitin-protein ligase Mdm2 (Homo sapiens), Q00987; signal enhancement, % at 5 µM; cell-based MDM2 ubiquitination luciferase reporter, 2 h; 0 = plate control, 100 = twice control, blank-subtracted; AID 1230, 2008;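 active = signal enhancement of 30% or more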;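 note: luminescence tracks abundance of the self-degrading MDM2-luciferase fusion protein; higher signal means inhibition of MDM2 E3 ligase activity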
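test system = mammalian cells stably expressing self-ubiquitinating, self-degrading MDM2 E3–luciferase fusion | quantity = 2000 cells/well | incubation = cell settling 4 h, compound treatment 2 h, both 37 °C | signal = luminescence with SteadyLite reagent, 15 min at room temperature | evaluation = % enhancement relative to plate controls after blank subtraction | benchmarks = plate controls and plate blanks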
STAT1 act: STAT1 signaling activators, primary screen, cell-based, HTS, luciferase reporter; AID 932, 2007; NIH 3T3 STAT1-luciferase reporter, IFN-gamma, luminescence; 100% = IFN-gamma alone, no compound; actives 2.6% (n = 200,000); activation (% of control), % at 5.5 µM;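 active = activation above the screen-wide mean activation plus 3 SD, cut at about 130% in these data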;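 note: raw ratio to IFN-gamma control signal so 100% means no change and 0% no light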
STAT1 activ conf: STAT1 signaling activators, confirmation, cell-based, HTS, luciferase reporter; activation (% of control), % at 5.7 µM; AID 1262, 2008; actives 97% (n = 1,200); shares compounds with STAT1 act; NIH 3T3 STAT1-luciferase reporter, IFN-gamma potentiation, luminescence; 100% = IFN-gamma EC80 alone, no compound;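 active = activation above a set limit carried over from the earlier primary STAT1 screen, cut at about 140% in these data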;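 note: simple ratio to median IFN-gamma plus DMSO wells so 0% means no light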
NFkB act: NF-kB reporter activators, TNF-alpha stimulated, counter-screen for STAT1 activator project, cell-based, HEK293T, luciferase luminescence | actives 43% (n = 1,200) | shares compounds with STAT1 act | AID 1306, 2008 | activation (% of control), % at 5.7 µM | 100% = TNF-alpha with vehicle only;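 active = activation above the mean of solvent-only control wells plus 3 SD, set per campaign, cut at about 130% in these data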;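 note: TNF-alpha given at a submaximal dose yielding about 80% of full reporter signal; values are well signal over median control so 100% means no change and 0% no light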
STAT3 act STAT1c: STAT3 reporter activation by STAT1 hits, confirmation, counter-screen for STAT1 activator project, U3A cells, luciferase, luminescence; shares compounds with STAT1 act; IL-6; cells lack STAT1; 100 = IL-6 alone, no compound effect; activation (% of control), % at 5.7 µM; actives 46% (n = 1,200); AID 1316, 2008;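 active = activation above the solvent-only control well mean plus 3 SD, set per plate batch, cut at about 110% in these data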;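 note: 0% = no luminescence and 100% = median IL-6 plus DMSO wells; higher means more STAT3 reporter activation so hits are non-selective activators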
* = called active by the depositor.

What do the screens show for `Cc1ccc(CN2CCN(CCC(C)C)C(CCO)C2)s1` (centres undefined)?
p97 inhibitor: 1.9; NF-kB expr up: 1.31; Wee1 degr inh: 3.3; APP 5'UTR act: 0.7; Mdm2 ligase inh: -12.6; STAT1 act: 98.2

How did CCCCCCc1cc2cc(C(N)=O)c(=N)oc2cc1O do in these assays?
p97 inhibitor: 3.3; NF-kB expr up: 1.32; Wee1 degr inh: -0.8; APP 5'UTR act: 4.1; Mdm2 ligase inh: -20.7; STAT1 act: 99.7

What do the screens show for `O=c1c2ccccc2nc(SCc2nc3ccccc3s2)n1CCCO`?
p97 inhibitor: -0.5; NF-kB expr up: 1.12; Wee1 degr inh: -2.2; APP 5'UTR act: 50.1; Mdm2 ligase inh: -9.9; STAT1 act: 126.7

Results for COCCNS(=O)(=O)c1cc(OC)c(Cl)cc1Cl ?
p97 inhibitor: -1.1; NF-kB expr up: 1.05; Wee1 degr inh: 0.0; APP 5'UTR act: -5.0; Mdm2 ligase inh: -15.6; STAT1 act: 98.6

What do the screens show for `O=C(N/N=C/c1ccc(Cl)cc1Cl)c1cccc(F)c1`?
p97 inhibitor: -1.8; NF-kB expr up: 1.63; Wee1 degr inh: 1.4; APP 5'UTR act: 127.0; Mdm2 ligase inh: -6.6; STAT1 act: 160.5*; STAT1 activ conf: 212.0*; NFkB act: 141.7*; STAT3 act STAT1c: 106.8

Results for CC(C)(C)c1ccc(/C=C/C(=O)N2CCCCC2)cc1 ?
p97 inhibitor: -1.4; NF-kB expr up: 4.37*; Wee1 degr inh: 3.9; APP 5'UTR act: 109.9; Mdm2 ligase inh: -4.5; STAT1 act: 168.7*; STAT1 activ conf: 165.5*; NFkB act: 148.7*; STAT3 act STAT1c: 127.8*

Results for Cc1cnc(NC(=O)Nc2ccc(Cl)cc2)s1 ?
p97 inhibitor: 0.1; NF-kB expr up: 25.6*; Wee1 degr inh: 3.2; APP 5'UTR act: -28.3; Mdm2 ligase inh: -20.1; STAT1 act: 296.5*; STAT1 activ conf: 281.6*; NFkB act: 138.0*; STAT3 act STAT1c: 141.5*

How did Cc1ccc(NC(=O)c2ccccn2)c(Br)c1 do in these assays?
p97 inhibitor: 2.1; NF-kB expr up: 6.92*; Wee1 degr inh: 2.7; APP 5'UTR act: 152.8*; Mdm2 ligase inh: -40.4; STAT1 act: 152.1*; STAT1 activ conf: 199.6*; NFkB act: 125.9; STAT3 act STAT1c: 110.3

What do the screens show for `C=CCN1C=CC(=C/C=C(/C#N)C(=O)OCC)C=C1`?
p97 inhibitor: 3.9; NF-kB expr up: 4.57*; Wee1 degr inh: -0.2; APP 5'UTR act: 142.8*; Mdm2 ligase inh: -37.7; STAT1 act: 175.3*; STAT1 activ conf: 210.1*; NFkB act: 133.2*; STAT3 act STAT1c: 117.3*

What do the screens show for `CCOc1ccc(NC(=O)c2ccco2)c([N+](=O)[O-])c1`?
p97 inhibitor: 4.7; NF-kB expr up: 6.02*; Wee1 degr inh: 2.7; APP 5'UTR act: 98.6; Mdm2 ligase inh: -18.5; STAT1 act: 164.2*; STAT1 activ conf: 190.9*; NFkB act: 136.0*; STAT3 act STAT1c: 110.0

How did COc1ccc(/C=C/C(=O)c2ccc(OC)cc2OC)c(OC)c1 do in these assays?
p97 inhibitor: 0.2; NF-kB expr up: 1.47; Wee1 degr inh: 0.6; APP 5'UTR act: 7.7; Mdm2 ligase inh: -1.1; STAT1 act: 98.4

Results for CCc1ccccc1NC(=O)C1CCN(C(=O)c2ccc([N+](=O)[O-])cc2)CC1 ?
p97 inhibitor: 1.2; NF-kB expr up: 1.01; Wee1 degr inh: -0.8; APP 5'UTR act: -2.0; Mdm2 ligase inh: -4.2; STAT1 act: 99.8

How did Cc1ccc(-c2nc3ccc(C(=O)O)cc3nc2-c2ccc(C)cc2)cc1 do in these assays?
p97 inhibitor: 2.1; NF-kB expr up: 1.17; Wee1 degr inh: -2.6; APP 5'UTR act: 16.9; Mdm2 ligase inh: 14.1; STAT1 act: 86.4

Results for CN1/C(=C\C(=O)c2cccs2)Sc2ccccc21 ?
p97 inhibitor: -1.2; NF-kB expr up: 7.52*; Wee1 degr inh: 7.9; APP 5'UTR act: 167.5*; Mdm2 ligase inh: -11.0; STAT1 act: 169.0*; STAT1 activ conf: 222.4*; NFkB act: 117.5; STAT3 act STAT1c: 161.0*

What do the screens show for `CCSc1nnc2nc3[nH]c4c(C)cccc4c3nn12`?
p97 inhibitor: -1.1; NF-kB expr up: 2.03; Wee1 degr inh: 3.4; APP 5'UTR act: 84.2; Mdm2 ligase inh: 3.4; STAT1 act: 151.0*; STAT1 activ conf: 148.6*; NFkB act: 119.1; STAT3 act STAT1c: 123.3*

What do the screens show for `COc1ccc(S(=O)(=O)NNC(=O)C(=O)NNc2ccccn2)cc1`?
p97 inhibitor: -1.4; Wee1 degr inh: 1.9; Mdm2 ligase inh: -10.8

What do the screens show for `Cc1ccc(NC(=O)c2ccn(C)n2)c(Br)c1`?
p97 inhibitor: 2.9; NF-kB expr up: 6.95*; Wee1 degr inh: 4.1; APP 5'UTR act: 142.0*; Mdm2 ligase inh: -23.0; STAT1 act: 154.7*; STAT1 activ conf: 197.7*; NFkB act: 116.0; STAT3 act STAT1c: 96.7

How did Cc1cc(C)cc(OCC(=O)Nc2cccc(C(=O)O)c2)c1 do in these assays?
p97 inhibitor: 1.2; NF-kB expr up: 1.41; Wee1 degr inh: 1.9; APP 5'UTR act: 7.9; Mdm2 ligase inh: -12.0; STAT1 act: 107.9

Results for COc1ccc(N=Cc2c(O)cc(C)oc2=O)cc1 ?
p97 inhibitor: 5.0; NF-kB expr up: 1.13; Wee1 degr inh: -2.3; APP 5'UTR act: -20.6; Mdm2 ligase inh: -17.4; STAT1 act: 113.6

Results for CC(OC(=O)c1cn(-c2ccccc2)nc1-c1cccnc1)C(N)=O (centres undefined) ?
p97 inhibitor: -0.7; NF-kB expr up: 1.05; Wee1 degr inh: -0.5; APP 5'UTR act: -8.1; Mdm2 ligase inh: -6.5; STAT1 act: 103.4

Bioassay records from PubChem BioAssay.
